How the values were obtained:
[1] = molecular target: Metabotropic glutamate receptor 3 (Rattus norvegicus) (UniProt P31422); assay: Antagonistic activity against Glutamate receptor in rat spinal cord at concentration of 21 uM.; type: functional, tissue-based
In short: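 Neonatal rat spinal cord, hemisected sagittally, superfused at 1 mL/min with oxygenated Krebs-Henseleit medium containing 0.5% urethane at room temperature. Agonists were given in 2-mL doses in the superfusate. Antagonist was superfused continuously for at least 15 min before agonist retesting. Read-out was ventral root depolarization (DC potential, ventral root vs cord body), measured as amplitude and area of response.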

[2] = molecular target: Substance-P receptor (Rattus norvegicus, UniProt P14600); assay: Compound was evaluated for the histamine releasing activity of the Substance P from isolated rat peritoneal mast cells using the procedure of Fretwell et al; type: functional, cell-based
In short: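 Histamine release from isolated rat peritoneal mast cells, method of Fretwell et al. Dose-response curves were built over a range of concentrations, and EC50 values were calculated from the curves.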

[3] = molecular target: Substance-P receptor (Cavia porcellus) (UniProt P30547); assay: Antagonistic activity against Substance P(6-11) receptor in guinea pig ileum at concentration of 4.5 uM.; type: functional, tissue-based
In short: (§1)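 Distal ileum from Dunkin-Hartley guinea pigs (300-350 g, both sexes), held in a 5-mL bath of Krebs solution at 37 °C gassed with 95% O2/5% CO2. Agonist dose-response curves ran on a 3-min cycle with 1-min contact, then washout. Dose ratio = agonist EC50 with antagonist / EC50 alone. At least two preparations per compound; ratios below two were taken as insignificant.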

[4] = molecular target: Substance-P receptor (Cavia porcellus) (UniProt P30547); assay: Antagonistic activity against Substance P receptor in guinea pig ileum at concentration of 1 uM.; type: functional, tissue-based; in short: as §1
[5] = molecular target: Substance-P receptor (Cavia porcellus) (UniProt P30547); assay: Antagonistic activity against Substance P receptor in guinea pig ileum at concentration of 4.5 uM.; type: functional, tissue-based; in short: as §1
[6] = molecular target: Substance-P receptor (Cavia porcellus) (UniProt P30547); assay: Antagonistic activity against Substance P(6-11) receptor in guinea pig ileum at concentration of 1 uM.; type: functional, tissue-based; in short: as §1
[7] = molecular target: Substance-P receptor (Rattus norvegicus) (UniProt P14600); assay: Antagonistic activity against Substance P receptor in rat spinal cord at concentration of 43 uM.
[8] = molecular target: Substance-P receptor (Rattus norvegicus) (UniProt P14600); assay: Antagonistic activity against Substance P receptor in rat spinal cord at concentration of 21 uM.
[9] = molecular target: Substance-P receptor (Rattus norvegicus) (UniProt P14600); assay: Antagonistic activity against Substance P(6-11) receptor in rat spinal cord at concentration of 21 uM.
[10] = molecular target: Substance-P receptor (Rattus norvegicus) (UniProt P14600); assay: Antagonistic activity against Substance P(6-11) receptor in rat spinal cord at concentration of 43 uM.

Substance-P receptor (Rattus norvegicus), sequence (P14600 whole entry, looked up): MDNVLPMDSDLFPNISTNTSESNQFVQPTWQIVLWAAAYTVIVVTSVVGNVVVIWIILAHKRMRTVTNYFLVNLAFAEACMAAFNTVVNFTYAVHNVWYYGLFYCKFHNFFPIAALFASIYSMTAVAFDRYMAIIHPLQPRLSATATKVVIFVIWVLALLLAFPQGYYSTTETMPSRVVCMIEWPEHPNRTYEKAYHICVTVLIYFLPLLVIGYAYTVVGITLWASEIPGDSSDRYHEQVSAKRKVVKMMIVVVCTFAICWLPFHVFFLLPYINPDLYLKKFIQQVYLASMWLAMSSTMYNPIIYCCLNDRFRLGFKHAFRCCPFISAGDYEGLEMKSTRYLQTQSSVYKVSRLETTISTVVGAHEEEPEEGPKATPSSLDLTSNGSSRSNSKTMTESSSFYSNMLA
Substance-P receptor (Cavia porcellus), sequence (P30547 whole entry): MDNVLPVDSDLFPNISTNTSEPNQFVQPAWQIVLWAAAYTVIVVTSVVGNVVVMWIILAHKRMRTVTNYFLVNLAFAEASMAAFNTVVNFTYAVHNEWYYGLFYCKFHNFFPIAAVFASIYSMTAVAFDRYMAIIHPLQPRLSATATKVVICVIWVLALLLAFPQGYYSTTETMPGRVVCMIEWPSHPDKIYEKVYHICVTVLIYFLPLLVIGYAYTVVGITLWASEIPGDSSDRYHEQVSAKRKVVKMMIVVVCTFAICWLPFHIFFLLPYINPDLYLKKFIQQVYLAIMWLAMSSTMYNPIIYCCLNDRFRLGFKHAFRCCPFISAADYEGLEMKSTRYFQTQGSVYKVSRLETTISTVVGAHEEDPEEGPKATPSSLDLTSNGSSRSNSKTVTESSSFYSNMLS
Substance-P receptor, sequence (P14600 whole entry): as the sequence (P14600 whole entry, looked up) above
Metabotropic glutamate receptor 3 (Rattus norvegicus), sequence (P31422 23-879 limits assumed): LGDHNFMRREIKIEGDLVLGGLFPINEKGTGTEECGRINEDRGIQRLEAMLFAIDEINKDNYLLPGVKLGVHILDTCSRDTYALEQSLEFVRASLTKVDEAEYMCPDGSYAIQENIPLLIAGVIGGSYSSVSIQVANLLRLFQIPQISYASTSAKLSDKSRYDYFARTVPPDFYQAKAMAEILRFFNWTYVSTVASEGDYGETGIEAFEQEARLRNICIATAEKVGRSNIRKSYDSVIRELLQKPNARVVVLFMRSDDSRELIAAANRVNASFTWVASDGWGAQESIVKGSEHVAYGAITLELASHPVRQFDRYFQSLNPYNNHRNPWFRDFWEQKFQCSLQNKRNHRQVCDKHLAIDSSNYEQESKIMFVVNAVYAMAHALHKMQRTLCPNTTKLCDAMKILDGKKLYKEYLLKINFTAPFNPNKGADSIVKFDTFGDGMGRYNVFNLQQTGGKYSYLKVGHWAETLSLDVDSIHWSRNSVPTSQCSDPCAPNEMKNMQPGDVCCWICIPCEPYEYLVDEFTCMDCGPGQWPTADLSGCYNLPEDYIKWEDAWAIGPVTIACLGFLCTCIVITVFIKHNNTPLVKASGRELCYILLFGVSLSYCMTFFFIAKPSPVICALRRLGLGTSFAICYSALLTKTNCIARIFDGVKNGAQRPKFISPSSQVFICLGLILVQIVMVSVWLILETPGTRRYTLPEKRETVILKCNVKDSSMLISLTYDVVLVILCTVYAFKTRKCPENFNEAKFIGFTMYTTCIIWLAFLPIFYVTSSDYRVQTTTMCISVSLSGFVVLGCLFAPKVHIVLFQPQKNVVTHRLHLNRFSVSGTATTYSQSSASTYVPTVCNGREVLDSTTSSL

- Change in amplitude response [1]: -15%
- IC50 [2]: > 500 µM
- Activity [3]: 10.8 dose ratio
- Activity [4]: 5 dose ratio
- Activity [5]: 11.4 dose ratio
- Activity [6]: 9.3 dose ratio
- Change in amplitude response [7]: 0%
- Change in amplitude response [8]: 17%
- Change in amplitude response [9]: -44%
- Change in amplitude response [10]: -54%
Compound: COC(=O)[C@H](CCSC)NC(=O)[C@H](CC(C)C)NC(=O)[C@@H](Cc1c[nH]c2ccccc12)NC(=O)[C@H](Cc1ccccc1)NC(=O)[C@@H](Cc1ccccc1)NC(=O)[C@H](CCCCNC(=O)OCc1ccccc1)NC(=O)[C@H](CC(N)=O)NC(=O)[C@@H]1CCCN1C(=O)[C@H](CCCCNC(=O)OCc1ccccc1)NC(=O)[C@@H]1CCCN1C(=O)[C@H](CCCN=C(N)N)NC(=O)OCc1ccccc1
